# Results from ChEMBL document CHEMBL1142581, “Resveratrol derivatives from the roots of Vitis thunbergii” (J Nat Prod, 2005).
# Tests used:
# [1] = Antiplatelet activity against citreated rabbit platelet assessed as arachidonic acid-induced platelet aggregation; type: functional, cell-based; settings: Oryctolagus cuniculus
# How it was run: (§1)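 Washed platelets from fresh rabbit blood, preincubated 2 min at 37 °C with various compound concentrations or 0.5% DMSO (control), then challenged with arachidonic acid or U46619. Turbidimetric aggregation: platelet suspension set as 0% and platelet-free Tyrode solution as 100%. Inhibition % = [1 − sample/control aggregation] × 100. IC50 reported as mean ± SD (n=4).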
# [2] = Antiplatelet activity against citreated rabbit platelet assessed as inhibition of 9,11-dideoxy-11 alpha, 9 alpha epoxy-methanoprostaglandin F2alpha-induced platelet aggregation; type: functional, cell-based; settings: Oryctolagus cuniculus; how it was run: as §1
# [3] = Antioxidant activity assessed as ABTS radical scavenging activity; type: functional
# How it was run: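 ABTS radical cation generated from 7.5 mM ABTS with 2.5 mM […], then diluted. Various concentrations of vehicle, test agents or Trolox (positive control) were mixed with an equal volume of the diluted radical solution for 6 min. Remaining radical was read as absorbance at 734 nm. EC50 calculated, mean ± SD (n=6).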
IC50 [1],IC50 [2],EC50 [3],Compound
5.7 µM,3.9 µM,4.8 µM,Oc1ccc([C@H]2Oc3cc(O)cc(/C=C/c4ccc5c(c4)[C@H](c4cc(O)cc6c4[C@H](c4cc(O)cc(O)c4)[C@@H](c4ccc(O)cc4)O6)[C@H](c4ccc(O)cc4)O5)c3[C@@H]2c2cc(O)cc(O)c2)cc1
7 µM,3.1 µM,4.4 µM,O=Cc1ccc2c(c1)C(c1cc(O)cc3c1[C@H](c1cc(O)cc(O)c1)[C@@H](c1ccc(O)cc1)O3)[C@H](c1ccc(O)cc1)O2 (some centres undefined)
> 100 µM,> 100 µM,2.8 µM,Oc1ccc(/C=C/c2cc(O)cc3c2[C@H](c2cc(O)cc(O)c2)[C@@H](c2ccc(O)cc2)O3)cc1
8.1 µM,5.9 µM,5.4 µM,Oc1ccc([C@@H]2c3c(O)cc4c5c3[C@@H]([C@@H](c3ccc(O)cc3)c3c(O)cc(O)cc3[C@@H]5[C@@H](c3ccc(O)cc3)O4)[C@H]2c2cc(O)cc(O)c2)cc1 [AMPELOPSIN C]
32.7 µM,,,CC(=O)Oc1ccccc1C(=O)O [ASPIRIN]
9 µM,7.5 µM,6.6 µM,Oc1ccc(/C=C/c2cc(O)cc3c2[C@@H](c2cc(O)cc4c2[C@H](c2cc(O)cc5c2[C@@H](c2cc(O)cc(O)c2)[C@H](c2ccc(O)cc2)O5)[C@@H](c2ccc(O)cc2)O4)[C@H](c2ccc(O)cc2)O3)cc1 [MIYABENOL A]
,,28.4 µM,Cc1c(C)c2c(c(C)c1O)CCC(C)(C(=O)O)O2 (centres undefined) [TROLOX]
10.3 µM,13.3 µM,13.8 µM,Oc1ccc([C@H]2c3c(O)cc(O)cc3[C@H]3c4c(cc(O)cc4[C@@H]2c2cc(/C=C/c4cc(O)cc5c4[C@H](c4cc(O)cc(O)c4)[C@@H](c4ccc(O)cc4)O5)ccc2O)O[C@@H]3c2ccc(O)cc2)cc1 [VITISIN A]
> 100 µM,7.8 µM,3.6 µM,O=Cc1ccc(O)c([C@H]2c3cc(O)cc4c3[C@H](c3cc(O)cc(O)c3[C@@H]2c2ccc(O)cc2)[C@@H](c2ccc(O)cc2)O4)c1 [VITISINOL B]
13.4 µM,10.5 µM,4.5 µM,O=C1C=C(/C=C/c2ccc(O)cc2)C[C@@H](c2cc(O)cc(O)c2)[C@H](c2ccc(O)cc2)C1 [VITISINOL C]
15 µM,5.7 µM,4.1 µM,O=C1C=C(/C=C/c2ccc(O)cc2)[C@H]2C(=O)[C@@H]1[C@H](c1ccc(O)cc1)[C@H]2c1cc(O)cc(O)c1 [VITISINOL D]
